A selection: hits, their analogues and other compounds. The true share with any hit is near 6.7%.
CHOP inh: blocks CHOP induction under ER stress; CHO-K1 CHOP-promoter luciferase, tunicamycin-induced, 15-18 h; inhibition, % at 10 µM; hit rate 3.8% among 220,000; AID 2732;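 active means compounds that reduced the stress-induced luciferase reporter signal by more than about 70% of percent inhibition, limit read from the data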;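 further: 0% = tunicamycin plus vehicle and 100% = wells without tunicamycin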
Beta apoptosis: beta cell apoptosis inhibition; INS-1E cytokine-induced death, ATP luminescence, 48 h; percent of positive-control rescue, neutral wells zero; protection from apoptosis, % (test concentration not listed); hit rate 0.8% among 300,000; AID 435005;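 active means Every replicate reaches about 75%, or at least half do and their mean reaches it too, limit read from the data; inconclusive means At least half of replicates reach the limit but their mean does not; inactive means Under half of replicates reach the limit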;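 further: 0% = cytokine-treated negative control wells and 100% = positive control rescue; higher means more ATP so stronger rescue from cytokine killing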
GRIN3A LBD mod: modulates the human NR3A ligand-binding domain. hit rate 2.5% among 340,000. Tm shift relative to glycine control, % at 25 µM. AID 1259313. NR3A LBD differential scanning fluorimetry, Tm shift; 0% = protein alone, 100% = glycine-bound protein;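 active means melting temperature shift of at least 10% of the positive control shift, at one fixed dose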
T cruzi inh: T. cruzi replication inhibition. T. cruzi beta-gal in NIH3T3, luminescence, 90 h. inhibition, % (no concentration beside the values). hit rate 1.4% among 300,000. AID 1885;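 active means mean inhibition across valid replicates above about 55%, limit read from the data; inconclusive means mean below that limit but half or more replicates reach it; inactive means mean below it, under half of replicates reach it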;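 further: signal also drops with host cell toxicity which is not excluded here; 0% = plate median of DMSO wells and 100% = zero luminescence signal; higher percent means less beta-gal luminescence so fewer parasites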
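Assay system: NIH/3T3 fibroblasts plus reporter T. cruzi. Amount: NIH/3T3 cells, 5,000 per well. Buffer or medium: DMEM, 2% fetal bovine serum. Doses: compound pinned at 50 nL/well, DMSO. Schedule: ≥90 h infection period, 3 h prior cell attachment. Signal: luminescent β-galactosidase signal after 60 min lysis. Read-out: parasite load inhibition, %.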
CSC inhib: blocks cancer stem cells. cancer stem cell-like cells viability, luminescence. inhibition, % at 7.5 µM. hit rate 1.1% among 300,000; in the data active means inhibition above about 75%; inconclusive means no clear call, values can overlap the other calls; tested in HMLE shEcad cells
PREPL inh: inhibitors of human prolyl oligopeptidase-like enzyme PREPL. recombinant PREPL, fluorescence polarization activity-based probe. inhibition, % at 5.96 µM. hit rate 0.68% among 320,000. AID 2751; in the data active means inhibition above about 43%;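 further: 0% = enzyme with DMSO and 100% = wells lacking enzyme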
Target sequence (Q4J6C6 whole entry, looked up): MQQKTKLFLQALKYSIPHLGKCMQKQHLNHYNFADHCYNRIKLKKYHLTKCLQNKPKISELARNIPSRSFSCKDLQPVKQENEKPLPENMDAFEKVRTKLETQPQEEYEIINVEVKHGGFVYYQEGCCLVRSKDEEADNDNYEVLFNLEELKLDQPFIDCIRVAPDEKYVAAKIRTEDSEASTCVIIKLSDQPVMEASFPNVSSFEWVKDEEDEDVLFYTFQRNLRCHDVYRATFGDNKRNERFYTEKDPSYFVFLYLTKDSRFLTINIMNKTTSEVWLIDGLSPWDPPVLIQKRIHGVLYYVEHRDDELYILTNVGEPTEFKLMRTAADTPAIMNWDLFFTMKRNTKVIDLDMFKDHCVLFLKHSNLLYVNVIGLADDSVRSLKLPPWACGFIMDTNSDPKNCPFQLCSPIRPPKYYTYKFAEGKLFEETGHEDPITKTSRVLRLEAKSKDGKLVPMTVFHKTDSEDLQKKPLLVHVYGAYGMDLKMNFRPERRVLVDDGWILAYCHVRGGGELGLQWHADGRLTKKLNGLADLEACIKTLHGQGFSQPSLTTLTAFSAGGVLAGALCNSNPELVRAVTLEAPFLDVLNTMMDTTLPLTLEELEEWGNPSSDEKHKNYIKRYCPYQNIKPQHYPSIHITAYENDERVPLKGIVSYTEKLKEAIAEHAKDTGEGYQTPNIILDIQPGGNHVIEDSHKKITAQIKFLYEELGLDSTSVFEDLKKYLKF
* = called active by the depositor; ? = inconclusive; / = no result given.

SMILES | CHOP inh | Beta apoptosis | GRIN3A LBD mod | T cruzi inh | CSC inhib | PREPL inh
Cc1[nH]n2c(=O)c3c(nc2c1-c1ccccc1)CCCC3 | 23 | -6 | 0 | 3 | -6 | -1
COCCCn1c(N)c(-c2nc3ccccc3n2C)c2nc3ccccc3nc21 | -5 | 10 | -12 | 20 | 0 | 32
COc1cc(OC)cc(C(=O)Oc2ccc(/C=N/Nc3nc4ccccc4s3)cc2OC)c1 | 1 | 5 | 18* | -38 | 4 | 6
Nc1c(C(=O)c2ccccc2)sc2nsc(SCCN3CCCC3)c12 | -65 | -10 | 3 | 55* | 89* | 7
O=C1NC(=Nc2ccccc2)S/C1=C\c1ccccc1 | / | 1 | -2 | -14 | 21 | 14
CN(CCOc1ccc(Br)cc1)CC(O)c1ccccc1 (stereo unspecified) | / | -2 | 0 | 70* | 12 | 15
Cn1cc([N+](=O)[O-])c(C(=O)Nc2nc(-c3ccc(Cl)cc3)cs2)n1 | -44 | / | -4 | -20 | 103* | 15
COc1ccccc1C(=O)Nc1ccc2oc(-c3ccc(F)cc3)nc2c1 | 30 | 5 | 14* | 8 | -3 | 0
CC(=O)Nc1ccc(C(=O)c2ccccc2)cc1 | 16 | -5 | 13* | 5 | -13 | 0
O=C(CN1CCC(C(O)(c2ccccc2)c2ccccc2)CC1)Nc1cc(Cl)ccc1Cl | -52 | 5 | -4 | 55* | -4 | 13
O=c1onc2n1-c1cc(Br)ccc1OC2 | -14 | / | / | / | / | /
Nc1c(C(=O)N2CCCC2)sc2nc(-c3ccccc3)ccc12 | -9 | -2 | -11 | 11 | 2 | 14
C=CCc1cc(Cl)ccc1OCCOCCNC(C)CC (stereo unspecified) | -2 | 10 | 1 | 45 | 131* | -13
CCC(=O)NC(c1ccc(OC)c(OC)c1)c1cc(Cl)c2cccnc2c1O (stereo unspecified) | 32 | / | -6 | 62* | / | /
Cc1noc(C)c1NC(=O)Nc1ccc2c(c1)C(=O)N([C@H](C)CO)C[C@H](C)[C@H](CN(C)C)O2 | / | -3 | 1 | / | -11 | 17
O=C(N/N=C/c1ccco1)/C(=C/c1cccc([N+](=O)[O-])c1)NC(=O)c1ccccc1 | 3 | 3 | -1 | -3 | 29 | 47*
OCCN1CCN(Cc2cc(Cl)c3cccnc3c2O)CC1 | -36 | 3 | 0 | -11 | 23 | 9
CCC(=O)Nc1ccc(Cl)c(NC(=S)NC(=O)COc2ccccc2)c1 | 1 | -7 | -9 | -7 | -8 | -9
N#Cc1c(NCCCO)nc(-c2ccccc2)c2c1CCCC2 | 78* | -3 | -4 | 14 | 5 | 8
CCOc1ccc(OCc2cccc(C(=O)Nc3ccc(CN4CCCCC4)cc3)c2)cc1 | 61 | 19 | -2 | 26 | 79* | -2
O=C(Nc1nc(-c2ccc(F)cc2)cs1)c1cccnc1 | 9 | 3 | -1 | 4 | / | 3
CCC(C)c1ccccc1NC(=O)CN1CCN(C/C=C/c2ccccc2)CC1 (stereo unspecified) | 75* | 5 | -2 | 44 | 5 | 4
Cc1[nH]n(-c2ccc([N+](=O)[O-])cc2)c(=O)c1C=NCCN1CCN(C(=O)c2ccc(Br)cc2)CC1 | 33 | 42 | 2 | 66* | 48 | 6
CC(=O)c1c(C)[nH]c(C(=O)CN2C(=O)NC(C)(c3ccc4c(c3)OCCO4)C2=O)c1C (stereo unspecified) | / | -7 | 32* | -6 | 7 | 3
Cc1nonc1CN(C)C(=O)c1cc(COc2ccc(F)cc2Cl)on1 | / | 6 | 1 | 2 | 12 | 18
SMILES | CHOP inh | Beta apoptosis | GRIN3A LBD mod | T cruzi inh | CSC inhib | PREPL inh
COCCSc1ccccc1C(=O)N1CCc2ccccc2C1 | 8 | -1 | 1 | 8 | -15 | -12
COc1ccc(NC(=O)C2CCCN(S(=O)(=O)c3ccc4[nH]c(=O)ccc4c3)C2)cc1 (stereo unspecified) | / | 0 | 1 | -11 | -11 | -6
NC(=S)Nc1ccc2cn[nH]c2c1 | 22 | 2 | -2 | -2 | -19 | -6
Cc1sc(/C=C2\C(=O)ON=C2c2ccccc2)cc1Br | 88* | -13 | / | -2 | 0 | 2
CCOc1ccccc1NC(=S)Nc1ccc(S(N)(=O)=O)cc1 | 19 | 0 | 1 | -11 | -1 | 11
CCCOc1ccccc1Cn1c(=O)oc2ccc(C)cc21 | 81* | -8 | 1 | -12 | 17 | 0
Cc1ccc(-n2nc(C)c3c(C)c(CCC(=O)Nc4ccc(CN5CCCC5)cc4)c(C)nc32)cc1 | -10 | 41 | -2 | 72* | ? | -31
Cc1cc(NC(=O)Cn2nc(-c3ccccc3F)ccc2=O)ccc1-n1cnnn1 | 72* | 3 | 1 | 7 | -4 | -96
CC(=O)NS(=O)(=O)c1ccc(NC(=O)C(Sc2ccccc2)c2ccccc2)cc1 (stereo unspecified) | 18 | -2 | -17 | -13 | / | 1
COc1ccc(NC(=O)c2nnn(Cc3cccc(F)c3)c2N)c(OC)c1 | 39 | 11 | -1 | -29 | 63 | 3
O=C(Nc1cccc(OCC(=O)N2CCOCC2)c1)c1ccc(C(F)(F)F)cc1 | / | 2 | 0 | -1 | -2 | -1
O=C(CCNC(=O)c1ccccc1Cl)Nc1nnc(C2CC2)s1 | -19 | -7 | 1 | -2 | -7 | 4
c1ccc(CSc2ccc3nnc(-c4cccnc4)n3n2)cc1 | 16 | -3 | 14* | 4 | 2 | 14
CCCn1c(NCc2ccco2)nc2c1c(=O)n(C)c(=O)n2C | 13 | 1 | -5 | -9 | 2 | -5
Cc1cccc(-c2noc(CCCC(=O)NC3CCCCC3)n2)c1 | / | 2 | -1 | 7 | -17 | 0
Cn1c(=O)c2c(ncn2CC(=O)NC(C)(C)C)n(C)c1=O | 1 | -9 | -1 | -13 | -8 | 0
COc1ccc(/C=N/NC(=O)c2nnn(-c3nonc3N)c2CN(C)c2ccccc2)cc1 | / | 2 | 24* | -4 | -1 | 9
O=C(Nc1cccc(NC(=O)c2ccccc2Cl)c1)c1ccc([N+](=O)[O-])o1 | / | 96* | -3 | 29 | 44 | -12
O=C(O)c1ccccc1CC(CCc1ccccc1)C(=O)O (stereo unspecified) | / | / | 10 | / | / | /
COc1ccc(-n2nc(C(=O)c3cccs3)cc(-c3nc4ccccc4[nH]3)c2=N)cc1 | 69 | -19 | -1 | 73* | 49 | 15
CN(CC(=O)Nc1ccccc1C(=O)NC1CC1)Cc1cccs1 | / | -1 | 1 | / | -16 | -2
Cc1csc(N/N=C/c2ccccn2)n1 | 26 | 7 | -1 | 5 | 83* | 3
COc1cc([C@H]2OC[C@H]3[C@@H]2CO[C@@H]3c2ccc(O[C@H]3O[C@H](CO)[C@@H](O)[C@H](O)[C@H]3O)c(OC)c2)ccc1O[C@@H]1O[C@H](CO)[C@@H](O)[C@H](O)[C@H]1O | / | -1 | 16* | / | 7 | 10
C=C(C)COc1ccc(-c2[nH]ncc2-c2ccc(OC)cc2)c(O)c1 | 38 | -9 | 5 | 7 | ? | 15
CN(C)c1ccc(/C=N/N=C(N)N)cc1[N+](=O)[O-] | -28 | -2 | -1 | 78* | -3 | 0
Cn1c(-c2ccsc2)c(-c2cccs2)c2cc(-c3ccc4[nH]ccc4c3)ccc21 | / | 5 | 10 | / | ? | 12
